Experimental data as given in article PMC3431585 (Channels, 2012).
Like-named read-outs stand apart in the source and are kept apart here.

Experiments:
[1] = target: T1, homomeric human CNGA3 channels (Homo sapiens, UniProt Q16281); format: biochemical; conditions: for gating effect (increase in cGMP apparent affinity) compared with MMP9: within 40 min of exposure, MMP2 10 nM, trypsin 10 nM, collagenase 100 nM; for EC50: read-out: K1/2 cGMP (Hill fit); for IMAX cAMP (Hill fit): normalized to maximum cGMP current
T1 sequence (Q16281 1-694): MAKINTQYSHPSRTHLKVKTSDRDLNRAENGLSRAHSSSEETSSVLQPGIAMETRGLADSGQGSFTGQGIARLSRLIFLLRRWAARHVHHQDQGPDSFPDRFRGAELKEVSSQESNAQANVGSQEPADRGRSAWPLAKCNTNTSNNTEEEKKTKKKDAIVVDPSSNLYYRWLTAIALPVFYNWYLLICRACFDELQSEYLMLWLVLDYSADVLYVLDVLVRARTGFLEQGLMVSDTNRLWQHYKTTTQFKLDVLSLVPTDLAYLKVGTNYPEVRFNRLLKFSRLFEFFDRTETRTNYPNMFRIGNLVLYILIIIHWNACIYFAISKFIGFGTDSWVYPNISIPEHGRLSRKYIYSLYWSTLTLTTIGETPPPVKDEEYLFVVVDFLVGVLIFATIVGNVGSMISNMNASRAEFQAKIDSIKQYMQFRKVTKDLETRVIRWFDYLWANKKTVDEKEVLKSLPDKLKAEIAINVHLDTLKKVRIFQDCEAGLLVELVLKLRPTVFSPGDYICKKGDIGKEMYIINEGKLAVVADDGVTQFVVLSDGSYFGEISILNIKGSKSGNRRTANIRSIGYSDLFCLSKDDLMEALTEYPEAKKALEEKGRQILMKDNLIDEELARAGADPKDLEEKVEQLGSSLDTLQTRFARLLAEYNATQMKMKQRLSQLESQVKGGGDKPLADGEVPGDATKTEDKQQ

[2] = target: T2, heteromeric CNGA3 + CNGB3 channels (Homo sapiens, UniProt Q16281+Q9NQW8); format: biochemical
T2 sequence (Q16281 1-694): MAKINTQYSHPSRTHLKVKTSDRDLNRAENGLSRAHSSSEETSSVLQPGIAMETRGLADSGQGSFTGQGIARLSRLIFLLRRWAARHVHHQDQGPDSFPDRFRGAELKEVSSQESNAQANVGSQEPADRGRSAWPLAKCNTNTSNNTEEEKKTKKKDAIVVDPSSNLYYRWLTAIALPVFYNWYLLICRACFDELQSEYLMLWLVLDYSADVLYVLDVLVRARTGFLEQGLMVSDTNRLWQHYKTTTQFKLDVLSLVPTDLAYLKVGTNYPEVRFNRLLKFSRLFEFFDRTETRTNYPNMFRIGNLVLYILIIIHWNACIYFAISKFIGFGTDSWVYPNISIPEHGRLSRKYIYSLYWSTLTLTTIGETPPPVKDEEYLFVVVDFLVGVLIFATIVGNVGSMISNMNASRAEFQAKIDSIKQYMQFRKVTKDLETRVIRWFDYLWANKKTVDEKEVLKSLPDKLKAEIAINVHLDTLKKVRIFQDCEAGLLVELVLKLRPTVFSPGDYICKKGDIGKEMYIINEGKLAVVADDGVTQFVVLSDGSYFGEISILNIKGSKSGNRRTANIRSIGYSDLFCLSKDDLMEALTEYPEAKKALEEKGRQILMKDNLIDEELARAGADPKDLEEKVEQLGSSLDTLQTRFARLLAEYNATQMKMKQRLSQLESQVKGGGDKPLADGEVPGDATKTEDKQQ
T2 sequence (Q9NQW8 1-809): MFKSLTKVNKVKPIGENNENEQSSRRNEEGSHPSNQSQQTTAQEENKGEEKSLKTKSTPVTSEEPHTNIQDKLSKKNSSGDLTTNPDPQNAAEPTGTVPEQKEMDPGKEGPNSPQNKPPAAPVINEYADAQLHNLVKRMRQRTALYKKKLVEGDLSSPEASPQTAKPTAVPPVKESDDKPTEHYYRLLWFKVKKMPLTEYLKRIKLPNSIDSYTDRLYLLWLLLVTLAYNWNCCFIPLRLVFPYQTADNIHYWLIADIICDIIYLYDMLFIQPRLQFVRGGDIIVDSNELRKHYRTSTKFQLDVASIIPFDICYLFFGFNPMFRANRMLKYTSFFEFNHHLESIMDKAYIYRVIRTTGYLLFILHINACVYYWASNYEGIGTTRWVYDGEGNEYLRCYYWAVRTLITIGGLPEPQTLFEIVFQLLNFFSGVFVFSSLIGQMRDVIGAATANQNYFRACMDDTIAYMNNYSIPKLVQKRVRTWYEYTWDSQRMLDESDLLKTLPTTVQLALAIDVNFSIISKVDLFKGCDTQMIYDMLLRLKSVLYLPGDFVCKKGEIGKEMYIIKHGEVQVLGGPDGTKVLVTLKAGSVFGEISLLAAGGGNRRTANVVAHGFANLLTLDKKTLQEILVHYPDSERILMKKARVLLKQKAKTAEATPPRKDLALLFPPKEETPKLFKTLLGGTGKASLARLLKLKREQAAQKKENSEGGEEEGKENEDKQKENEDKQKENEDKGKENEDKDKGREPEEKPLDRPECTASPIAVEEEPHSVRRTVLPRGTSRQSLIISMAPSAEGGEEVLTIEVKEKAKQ

[3] = target: T3, homomeric CNGA1 channels (Bos taurus, UniProt Q00194); test: Inside-out patch-clamp of oocyte patches expressing rod homomeric CNGA1 channels; format: biochemical, bovine
T3 sequence (Q00194 1-690): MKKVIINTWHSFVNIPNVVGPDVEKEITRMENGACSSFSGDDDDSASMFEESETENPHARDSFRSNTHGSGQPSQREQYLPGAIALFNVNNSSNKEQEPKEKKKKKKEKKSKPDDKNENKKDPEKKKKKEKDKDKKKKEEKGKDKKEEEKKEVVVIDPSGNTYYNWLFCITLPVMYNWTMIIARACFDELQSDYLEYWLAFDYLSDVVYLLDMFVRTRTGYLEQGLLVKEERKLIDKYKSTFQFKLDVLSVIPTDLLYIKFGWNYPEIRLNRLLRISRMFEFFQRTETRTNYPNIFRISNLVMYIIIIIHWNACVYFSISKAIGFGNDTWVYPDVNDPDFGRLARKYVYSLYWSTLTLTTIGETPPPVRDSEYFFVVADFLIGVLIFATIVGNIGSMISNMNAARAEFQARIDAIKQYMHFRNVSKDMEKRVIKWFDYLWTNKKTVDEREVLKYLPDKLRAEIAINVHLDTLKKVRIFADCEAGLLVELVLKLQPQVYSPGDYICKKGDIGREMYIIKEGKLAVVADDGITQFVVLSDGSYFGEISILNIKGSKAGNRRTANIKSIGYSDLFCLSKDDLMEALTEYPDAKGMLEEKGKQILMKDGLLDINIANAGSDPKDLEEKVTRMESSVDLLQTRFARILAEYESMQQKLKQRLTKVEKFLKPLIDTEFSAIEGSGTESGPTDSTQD

[4] = target: heteromeric CNGA1 + CNGB1 channels (UniProt Q00194+Q14028); format: biochemical, bovine CNGA1, human CNGB1; conditions: for EC50: read-out: K1/2 cGMP (Hill fit)
[5] = target: native rod photoreceptor CNG channels; test: Inside-out patches excised from Xenopus rod outer segments; format: biochemical, Xenopus laevis
In short: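 Retinas dissected from Xenopus laevis into frog Ringer's (pH 7.6), and rod outer segments freed by gentle agitation. Inside-out patches (pipettes 3–6 MΩ) at 20–23°C, with 130 mM NaCl, 0.2 mM EDTA, 3 mM HEPES (pH 7.2) solutions.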

[6] = representative control patch, t40 (Fig 4B)
[7] = representative control patch, t60 (Fig 1B)
[8] = representative control patch, t0 (Fig 9C)
[9] = representative control patch, t40 (Fig 9C)
[10] = representative control patch, t0 (Fig 1F)
[11] = representative control patch, t80 (Fig 1F)

heteromeric CNGA1 + CNGB1 channels, sequence (Q14028 whole entry, one chain of several): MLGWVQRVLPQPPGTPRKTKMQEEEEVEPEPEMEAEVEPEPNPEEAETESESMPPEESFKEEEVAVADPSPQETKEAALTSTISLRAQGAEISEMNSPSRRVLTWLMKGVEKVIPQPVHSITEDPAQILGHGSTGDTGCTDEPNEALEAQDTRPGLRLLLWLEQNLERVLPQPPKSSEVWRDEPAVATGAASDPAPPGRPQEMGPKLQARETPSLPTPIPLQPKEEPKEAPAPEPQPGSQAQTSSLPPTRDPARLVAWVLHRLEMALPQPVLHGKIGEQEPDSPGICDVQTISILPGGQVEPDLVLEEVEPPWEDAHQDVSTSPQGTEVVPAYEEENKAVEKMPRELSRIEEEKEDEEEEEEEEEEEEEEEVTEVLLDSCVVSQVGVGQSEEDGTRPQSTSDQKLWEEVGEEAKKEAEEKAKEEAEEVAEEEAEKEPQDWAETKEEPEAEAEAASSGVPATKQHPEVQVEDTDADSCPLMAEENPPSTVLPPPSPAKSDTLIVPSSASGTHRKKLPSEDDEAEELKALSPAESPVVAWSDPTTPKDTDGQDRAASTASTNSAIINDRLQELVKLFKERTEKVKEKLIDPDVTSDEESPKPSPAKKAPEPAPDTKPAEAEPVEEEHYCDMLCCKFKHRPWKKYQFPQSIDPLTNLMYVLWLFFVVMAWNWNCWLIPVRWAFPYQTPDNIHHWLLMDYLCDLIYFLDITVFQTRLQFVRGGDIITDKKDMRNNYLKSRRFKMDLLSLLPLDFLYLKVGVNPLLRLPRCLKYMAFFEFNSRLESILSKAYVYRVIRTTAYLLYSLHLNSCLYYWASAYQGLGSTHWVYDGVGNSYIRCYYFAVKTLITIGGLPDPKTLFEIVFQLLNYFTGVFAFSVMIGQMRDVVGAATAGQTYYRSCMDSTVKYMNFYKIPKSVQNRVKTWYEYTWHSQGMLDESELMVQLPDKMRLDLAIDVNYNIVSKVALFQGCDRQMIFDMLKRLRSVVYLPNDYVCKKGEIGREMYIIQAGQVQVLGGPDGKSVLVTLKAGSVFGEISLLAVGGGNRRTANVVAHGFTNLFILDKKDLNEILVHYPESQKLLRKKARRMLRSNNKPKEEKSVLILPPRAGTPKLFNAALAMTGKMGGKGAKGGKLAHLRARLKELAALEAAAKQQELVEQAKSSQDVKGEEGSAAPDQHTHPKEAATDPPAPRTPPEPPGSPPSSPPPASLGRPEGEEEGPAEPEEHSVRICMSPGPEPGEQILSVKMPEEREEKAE

Molecule: collagenase
- gating effect (increase in cGMP apparent affinity) compared with MMP9 [1]: failed to produce similar gating effects

Molecule: Nc1nc2c(ncn2[C@@H]2O[C@@H]3COP(=O)(O)O[C@H]3[C@H]2O)c(=O)[nH]1 [cGMP, cyclic guanosine monophosphate]
- equilibrium constant for the allosteric transition (L) ([1]; A3 control, cGMP, 80 min post excision, allosteric model fit (Fig 10A)): 180
- Hill slope nH, cGMP ([1]; control patches, 60 min, n = 6): 2.2 ± 0.2
- EC50 [1, 6]: 8 µM
- EC50 [1, 7]: 10.3 µM
- nH cGMP (Hill fit) ([1]; representative control patch, t0 (Fig 1B)): 2.9
- IMAX cGMP (Hill fit) ([1]; representative control patch, t0 (Fig 1B), normalized to maximum t0 cGMP current): 1.0
- nH cGMP (Hill fit) [1, 6]: 2.3
- nH cGMP (Hill fit) [1, 7]: 2.1
- 2 μM cGMP current, I2μM/IMAX ([2]; control, 80 min, n = 4-6): 0.03 ± 0.006
- EC50 ([2]; read-out: K1/2,GMP, time-matched control, 80 min, n = 4-6): 16.4 µM
- EC50 ([2]; read-out: K1/2 cGMP (Hill fit), representative control patch, t0 (Fig 8A)): 15.7 µM
- EC50 ([2]; read-out: K1/2 cGMP (Hill fit), representative control patch, t80 (Fig 8A)): 16.5 µM
- nH cGMP (Hill fit) ([2]; representative control patch, t0 (Fig 8A)): 2.1
- IMAX cGMP (Hill fit) ([2]; representative control patch, t0 (Fig 8A), normalized to maximum t0 cGMP current): 1.0
- nH cGMP (Hill fit) ([2]; representative control patch, t80 (Fig 8A)): 1.9
- equilibrium constant for the allosteric transition (L) ([3]; A1 control, cGMP, 40 min post excision (Fig 10B)): 40
- nH cGMP (Hill fit) ([3]; representative control patch, t0 (Fig 9A)): 2.2
- IMAX cGMP (Hill fit) ([3]; representative control patch, t0 (Fig 9A), normalized to maximum t0 cGMP current): 1.0
- nH cGMP (Hill fit) ([3]; representative control patch, t40 (Fig 9A)): 2.2
- equilibrium constant for the allosteric transition (L) ([4]; A1+B1 control, cGMP, 40 min post excision (Fig 10B)): 20
- EC50 [4, 8]: 59.4 µM
- EC50 [4, 9]: 55.6 µM
- nH cGMP (Hill fit) [4, 8]: 2.3
- IMAX cGMP (Hill fit) ([4]; representative control patch, t0 (Fig 9C), normalized to maximum t0 cGMP current): 1.0
- nH cGMP (Hill fit) [4, 9]: 2.4
- EC50 ([5]; read-out: K1/2 cGMP (Hill fit), representative control patch, t0 (Fig 11A)): 19.3 µM
- EC50 ([5]; read-out: K1/2 cGMP (Hill fit), representative control patch, t25 (Fig 11A)): 28.1 µM
- EC50 ([5]; read-out: initial K1/2 cGMP, native CNG channels, initial value): 23.5 ± 2.1 µM
- nH cGMP (Hill fit) ([5]; representative control patch, t0 (Fig 11A)): 2.6
- nH cGMP (Hill fit) ([5]; representative control patch, t25 (Fig 11A)): 2.6

Molecule: CCCCNc1ccc(C(=O)OCCN(C)C)cc1 [tetracaine]
- effect on the increased persistent current after MMP9 ([2]; data not shown): inhibited

Molecule: Nc1ncnc2c1ncn2[C@@H]1O[C@@H]2COP(=O)(O)O[C@H]2[C@H]1O [cAMP, cyclic adenosine monophosphate]
- efficacy of cAMP, IcAMP/IMAX ([1]; control patches, 60 min, n = 6): 0.15 ± 0.05
- nH cAMP (Hill fit) [1, 10]: 1.1
- IMAX cAMP (Hill fit) [1, 10]: 0.29
- nH cAMP (Hill fit) [1, 11]: 1.0
- IMAX cAMP (Hill fit) [1, 11]: 0.14

B1: trypsin: extracellular serine protease, Trypsin-EDTA (Gibco, 25200) (protein, UniProt P00761 9-231, looked up)
Trypsin: IVGGYTCAANSIPYQVSLNSGSHFCGGSLINSQWVVSAAHCYKSRIQVRLGEHNIDVLEGNEQFINAAKIITHPNFNGNTLDNDIMLIKLSSPATLNSRVATVSLPRSCAAAGTECLISGWGNTKSSGSSYPSLLQCLKAPVLSDSSCKSSYPGQITGNMICVGFLEGGKDSCQGDSGGPVVCNGQLQGIVSWGYGCAQKNKPGVYTKVCNYVNWIQQTIAAN
modifications: EDTA
- gating effect (increase in cGMP apparent affinity) compared with MMP9 [1]: failed to produce similar gating effects

B2: MMP2: active human recombinant MMP2 (Calbiochem, PF023), closely related gelatinase/metalloproteinase (protein, UniProt P08253 110-660, looked up)
72 kDa type IV collagenase: YNFFPRKPKWDKNQITYRIIGYTPDLDPETVDDAFARAFQVWSDVTPLRFSRIHDGEADIMINFGRWEHGDGYPFDGKDGLLAHAFAPGTGVGGDSHFDDDELWTLGEGQVVRVKYGNADGEYCKFPFLFNGKEYNSCTDTGRSDGFLWCSTTYNFEKDGKYGFCPHEALFTMGGNAEGQPCKFPFRFQGTSYDSCTTEGRTDGYRWCGTTEDYDRDKKYGFCPETAMSTVGGNSEGAPCVFPFTFLGNKYESCTSAGRSDGKMWCATTANYDDDRKWGFCPDQGYSLFLVAAHEFGHAMGLEHSQDPGALMAPIYTYTKNFRLSQDDIKGIQELYGASPDIDLGTGPTPTLGPVTPEICKQDIVFDGIAQIRGEIFFFKDRFIWRTVTPRDKPMGPLLVATFWPELPEKIDAVYEAPQEEKAVFFAGNEYWIYSASTLERGYPKPLTSLGLPPDVQRVDAAFNWSKNKKTYIFAGDKFWRYNEVKKKMDPGFPKLIADAWNAIPDNLDAVVDLQGGGHSYFFKGAYYLKLENQSLKSVKFGSIKSDWLGC
- gating effect (increase in cGMP apparent affinity) compared with MMP9 [1]: indistinguishable from the effect produced by MMP9
